Reference: article PMC5862033 (Molecular psychiatry, 2017)

Legend:
[1] = study did not use labelled OT; cited from earlier work
[2] = used as correction in blood contamination formula; cited from earlier work
[3] = statement in discussion, no reference given; cited from earlier work
[4] = d5 OT pharmacokinetics in plasma and CSF after IN and IV administration; type: in vivo, rhesus monkeys (Macaca Mulatta); conditions: for Drug targeting efficiency percentage (DTE%), single monkey: 80 IU d5 OT IN vs IV, AUC0-60 min, individual monkey
Summary of the method: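 Rhesus monkeys sedated IM: ketamine (10 mg/kg), dexdomitor (0.01 mg/kg), glycopyrrolate 0.01 mg/kg i.m.; 80 IU deuterated test compound given IN or IV (1 mL normal saline, leg vein), IN saline control, counterbalanced weekly sessions. Blood and CSF drawn pre-dose and 10–60 min. Samples acetonitrile-precipitated, SPE-cleaned at pH 3.0, LC-MS/MS. Non-compartmental AUC0–60, Cmax, Tmax; bioavailability and DTE from AUC ratios.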

Molecule: CC[C@H](C)[C@@H]1NC(=O)[C@H](Cc2ccc(O)cc2)NC(=O)[C@@H](N)CSSC[C@@H](C(=O)N2CCC[C@H]2C(=O)N[C@@H](CC(C)C)C(=O)NCC(N)=O)NC(=O)[C@H](CC(N)=O)NC(=O)[C@H](CCC(N)=O)NC1=O [OT, Oxytocin]
- Fraction of OT crossing the BBB [1]: ~ .002%
- Fraction of OT that is not protein bound [2]: 0.7

Molecule: atosiban
- Passage of the BBB [3]: does not pass the BBB

Molecule: d5-oxytocin [d5 OT]
- Drug targeting efficiency percentage (DTE%), single monkey ([4]; first of 4 values listed): 33.6%
- Drug targeting efficiency percentage (DTE%), single monkey ([4]; second of 4 values listed): 50.5%
- Drug targeting efficiency percentage (DTE%), single monkey ([4]; third of 4 values listed): 154.6%
- Bioavailability post IN administration for plasma and CSF ([4]; 100 x (AUC IN/AUC IV), 80 IU d5 OT, plasma and CSF, values only in words): similar, albeit low
